The source of these data is ChEMBL document CHEMBL3779787, “Amorfrutin C Induces Apoptosis and Inhibits Proliferation in Colon Cancer Cells through Targeting Mitochondria” (J Nat Prod, 2016).

The IC50 is the midpoint of a concentration-inhibition curve. In general, Ki refers to a dissociation constant, usually derived from enzyme kinetics or from competition with a known ligand. Low readings indicate tighter binding, high ones weaker binding.

Calls of active or inactive are those of the source. The rule behind the calls is not given here.

Assay [1] relates to MCF7. Briefly: Antiproliferative activity against human MCF7 cells assessed as cellular DNA content after 96 hrs by CyQUANT NF fluorescence assay. In kind it is functional, cell-based. Conditions: MCF7, 96 h. A digest of the protocol:
(§1)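 Cells seeded at 750 (HT-29), 250 (PC-3) or 900 (T84, MCF7) cells/well, treated next day with concentration series for 72 h (HT-29, PC-3) or 96 h (T84, MCF7). Relative cell number from cellular DNA content by fluorescent DNA-binding dye. Variable-slope fit; efficiency = maximal inhibition (100% − Bottom) vs untreated; IC50 relative to the compound's own maximal efficiency.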

Assay [2] has as its system HT-29. Kind of assay: Increase in extracellular acidification rate in human HT-29 cells at 10 uM measured for 20 to 150 mins by time-resolved fluorescence assay relative to control. The assay is classed as functional. A digest of the protocol:
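HT-29 cells seeded 80 000/well, incubated overnight at 37 °C without CO2. Washed and loaded with pH-sensitive time-resolved fluorescence probe in low-buffering medium (1 mM PBS pH 7.4, 20 mM glucose, salts), 10 min at 37 °C, then compound added, wells unsealed. Read 200 min at 37 °C; lifetime converted to pH, rate taken 20–150 min as H+ change/min; n = 8.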

For assay [3], the system named is HT-29. Kind of assay: Induction of ROS generation in human HT-29 cells at 30 uM by CM-H2DCFDA staining-based fluorescence assay in presence of 3H-1,2-dithiole-3-thione. In kind it is functional, cell-based. A digest of the protocol:
(§2)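 HT-29 (15 000 cells/well) loaded with 50 μM CM-H2DCFDA in PBS for 30 min at 37 °C, washed, then 60 min in phenol red-free DMEM/F-12. 30 μM compound added alone or with NAC 1 mM, GSH 2.5 mM, D3T 25 μM, α-tocopherol 50 μM or ascorbic acid 500 μM. Fluorescence 485/530 nm read kinetically at 37 °C for 22 h; area under curve; means ± SEM, n = 7.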

Another assay has as its system T84. Kind of assay: Antiproliferative activity against human T84 cells assessed as cellular DNA content after 96 hrs by CyQUANT NF fluorescence assay relative to control. The assay is classed as functional. A digest of the protocol:
as §1

In assay [4] the test system is HT-29. Briefly: Induction of apoptosis in human HT-29 cells assessed as DNA fragmentation by measuring cytoplasmic oligonucleosome level at 30 uM by ELISA. In kind it is functional, cell-based. A digest of the protocol: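 Cytosolic DNA by ELISA after 4 h treatment. BrdU method: cells (13 000/well) prelabelled with 10 μM BrdU for 2 days at 37 °C, unincorporated BrdU removed before treatment. Oligonucleosome method: 20 000 cells/well, 1 day at 37 °C. Cell-free background subtracted, normalized to vehicle; means ± SEM, n = 4.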
A general note: In an ELISA, binding on a coated surface is turned into a signal by an enzyme label.

The test system of assay [5] is HT-29. Briefly: Induction of apoptosis in human HT-29 cells assessed as increase in cleaved caspase 3 at 30 uM after 6 hrs by DAPI staining-based fluorescence microscopy. In kind it is functional, cell-based. A digest of the protocol:
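HT-29 on coverslips treated 30 μM for 6 h, fixed in 4% formaldehyde, permeabilized with 0.3% Triton X-100, blocked in goat serum. Anti-cleaved caspase 3 (1:200) overnight at 4 °C, then Alexa Fluor 488 secondary (1:1000) 1 h. DAPI counterstain; imaged by fluorescence microscopy.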

The subject of assay [6] is HT-29. Kind of assay: Induction of ROS generation in human HT-29 cells at 30 uM by CM-H2DCFDA staining-based fluorescence assay in presence of ascorbic acid. In kind it is functional, cell-based. A digest of the protocol: as §2
The subject of assay [7] is MCF7. Kind of assay: Antiproliferative activity against human MCF7 cells assessed as cellular DNA content after 96 hrs by CyQUANT NF fluorescence assay relative to control. The assay is classed as functional. A digest of the protocol:
as §1

The nature of assay [8]: Antiproliferative activity against human PC3 cells assessed as cellular DNA content after 72 hrs by CyQUANT NF fluorescence assay. Particulars: PC-3, 72 h. The assay is classed as functional, cell-based. An outline of the steps:
as §1

For assay [9], the system named is HT-29. Kind of assay: Induction of apoptosis in human HT-29 cells assessed as increase in phosphatidylserine externalization at 10 uM after 48 hrs by flow cytometry in presence of TNF-related apoptosis inducing ligand. The assay is classed as functional, cell-based. An outline of the steps: (§3)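 HT-29 exposed 48 h to 10 μM compound, αFAS (10 ng/mL), TRAIL (30 ng/mL) or combinations. Phosphatidylserine externalization by annexin V flow cytometry. Expected combination effects from Bliss independence; means ± SEM, n = 4.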
(In general: In flow cytometry, cells or beads pass a laser one at a time.)

The test system of assay [10] is HT-29. Kind of assay: Induction of apoptosis in human HT-29 cells assessed as cleaved PARP level at 10 uM after 48 hrs. The assay is classed as functional, cell-based. An outline of the steps: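 HT-29 exposed to 10 μM for 48 h; whole-cell lysates immunoblotted for the indicated proteins (total and cleaved PARP for the apoptosis line).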
The test system of assay [11] is HT-29. Briefly: Induction of apoptosis in human HT-29 cells assessed as increase in phosphatidylserine externalization at 10 uM after 48 hrs by flow cytometry in presence of alphaFas. The assay is classed as functional, cell-based. A digest of the protocol:
as §3

Assay [12] has as its system HT-29. Kind of assay: Antiproliferative activity against human HT-29 cells assessed as cellular DNA content at 20 uM after 48 hrs by CyQUANT NF fluorescence assay in presence of glutathione. The assay is classed as functional, cell-based. A digest of the protocol: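 HT-29 given concentration series of test compound with or without antioxidant (NAC 1 mM, GSH 2.5 mM, D3T 25 μM, α-tocopherol 50 μM, ascorbic acid 500 μM) for 48 h. Relative cell number from DNA-binding fluorescent dye; means ± SD, n = 4.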

In assay [13] the test system is HT-29. Briefly: Induction of apoptosis in human HT-29 cells at 30 uM after 24 hrs by annexin V-FLUOS/propidium iodide staining-based flow cytometry in presence of N-acetylcysteine. In kind it is functional, cell-based. An outline of the steps:
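HT-29 treated 24 h with 30 μM with or without antioxidant (NAC 1 mM, D3T 25 μM). Apoptosis by annexin V/propidium iodide flow cytometry; means ± SEM, n = 3.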

The subject of assay [14] is HT-29. Briefly: Induction of apoptosis in human HT-29 cells assessed as opening of mitochondrial permeability transition pore at 30 uM after 30 mins calcein/CoCl2 staining-based fluorescence assay in presence of cyclosporinA. The assay is classed as functional, cell-based. A digest of the protocol: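 Trypsinized HT-29 (10^6 cells/mL) in HBSS/Ca with 10 nM calcein and 400 μM CoCl2. Pretreated 60 min at 37 °C with 2 μM cyclosporin A or vehicle, then test compound for 30 min at 37 °C. Washed; mitochondrial calcein fluorescence by flow cytometry; means ± SEM, n = 6.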

The target of assay [15] is T1, Peroxisome proliferator-activated receptor gamma (Homo sapiens, UniProt P37231).
T1 sequence (P37231 whole entry): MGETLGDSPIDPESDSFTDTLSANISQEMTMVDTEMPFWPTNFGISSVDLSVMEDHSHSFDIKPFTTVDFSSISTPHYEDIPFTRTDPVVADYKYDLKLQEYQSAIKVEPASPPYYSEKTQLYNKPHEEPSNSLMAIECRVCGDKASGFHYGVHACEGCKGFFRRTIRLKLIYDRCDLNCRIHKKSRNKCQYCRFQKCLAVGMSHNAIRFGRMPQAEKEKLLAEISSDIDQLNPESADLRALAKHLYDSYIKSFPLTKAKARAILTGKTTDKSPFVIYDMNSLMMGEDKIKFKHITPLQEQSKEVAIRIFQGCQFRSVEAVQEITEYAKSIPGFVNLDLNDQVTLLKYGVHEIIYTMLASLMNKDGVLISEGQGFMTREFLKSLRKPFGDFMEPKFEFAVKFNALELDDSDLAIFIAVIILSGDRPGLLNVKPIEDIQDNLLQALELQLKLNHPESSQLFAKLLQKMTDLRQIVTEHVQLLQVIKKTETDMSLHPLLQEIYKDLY
Briefly: Competitive binding affinity to PPARgamma (unknown origin) by TR-FRET assay. (In TR-FRET formats the signal depends on donor and acceptor labels being close together.)

With `COc1c(CC=C(C)C)c(O)c(C(=O)O)c(CCc2ccccc2)c1CC=C(C)C`, the concentration for half-maximal inhibition (IC50) was determined as 14 µM in the assay with MCF7 [1] and 16 µM in [8]. For the same compound, the “fold change (FC)” value in the assay on HT-29 [2] was 6. For the same compound, the result in the assay with HT-29 [3], in the assay on HT-29 [6] and in the assay on HT-29 [14] was inactive. Besides, the Efficacy in the assay on T84 is 99%; in the assay with MCF7 [7], 92%. For the same compound, the outcome in the assay with HT-29 [4], in the assay on HT-29 [5], in the assay on HT-29 [9], in the assay on HT-29 [10], in the assay on HT-29 [11] and with HT-29 [12] was Active. Moreover, the outcome in the assay with HT-29 [13] was Active. The Ki in assay [15] turned out to be 0.7 µM.
